# MrgX1 PAM = human MrgX1 positive allosteric modulation, primary screen. MrgX1-HEK293, Fluo-4 calcium flux, FDSS; stronger effect = higher value. B-score at 10 µM. 0.63% of 310,000 active. AID 588675;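 active means plate-corrected calcium response at least 3 library SD above typical, normal starting fluorescence, not activating the receptor alone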;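 further: compound read alongside a low EC10 to EC30 dose of BAM8-22 agonist; peak minus trough fluorescence over baseline measured at the second addition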
# Target sequence (Q96LB2 whole entry, looked up): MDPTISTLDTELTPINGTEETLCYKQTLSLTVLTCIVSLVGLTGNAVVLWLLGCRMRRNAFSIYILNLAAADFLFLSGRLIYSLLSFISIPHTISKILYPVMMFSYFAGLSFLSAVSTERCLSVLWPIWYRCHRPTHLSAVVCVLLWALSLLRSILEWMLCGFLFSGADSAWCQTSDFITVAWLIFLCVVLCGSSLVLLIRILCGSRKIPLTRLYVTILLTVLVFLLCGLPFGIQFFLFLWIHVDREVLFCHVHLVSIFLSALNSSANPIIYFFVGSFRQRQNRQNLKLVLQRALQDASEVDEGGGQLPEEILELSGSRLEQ
# RGS4 inh = inhibitors of human RGS4; 0.45% of 310,000 active; HEK293 M3R/RGS4 inducible, Fluo-4 calcium flux; stronger effect = higher value; triggered by carbachol at its EC20; P49798; B-score at 10 µM;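 active means B-score, a plate-corrected calcium signal, over three deviations above library mean, with baseline fluorescence within five deviations of library mean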;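 further: RGS4 expression induced by doxycycline in cells with stable M3 receptor; B-score is computed from the integrated fluorescence ratio over baseline after carbachol; higher B-score means a larger calcium signal and so more RGS4 inhibition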
# Target sequence (P49798 whole entry, looked up): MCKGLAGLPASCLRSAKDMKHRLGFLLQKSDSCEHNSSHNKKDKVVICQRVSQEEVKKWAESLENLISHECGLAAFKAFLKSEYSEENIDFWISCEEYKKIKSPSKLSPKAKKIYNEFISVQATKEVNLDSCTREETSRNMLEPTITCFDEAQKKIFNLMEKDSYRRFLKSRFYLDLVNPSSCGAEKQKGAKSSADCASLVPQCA
# RGS4 pot = RGS4 potentiation or activation; B-score at 10 µM; HEK293 M3R/inducible RGS4, carbachol calcium flux Fluo4; stronger effect = lower value; 0.92% of 310,000 active;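 active means B-score of the integrated calcium signal more than 4 SD below the library mean, with starting fluorescence not abnormally high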;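 further: negative B-score means reduced calcium response which marks RGS4 activation or potentiation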
#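 Material: Inducible-RGS4 HEK293 cells carrying M3 receptor; also added: carbachol at ECmax as muscarinic agonist stimulus; incubation: compound preincubation 20 min at room temperature before agonist; signal: Fluo4-AM (2 µM) calcium-flux fluorescence, kinetic read; measure: integrated calcium ratio converted to B score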
# Cl transport mod = modulates chloride dependent transport by human KCC2; Q9H2X9; KCC2 cells, thallium flux FluoZin-2 fluorescence; B-score of Tl+ flux slope (higher = more flux/activation; lower = inhibition) at 10 µM; 2.2% of 190,000 active; AID 1456;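 active means thallium flux slope and its plate-corrected score both differing from the plate sample mean at a set confidence after two filtering rounds, in either direction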;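 further: slope of fluorescence scaled to starting intensity during 10 to 20 s after thallium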
# MrgX1 agonist = activates human MrgX1 receptor signaling; MrgX1-HEK293 cells, Fluo-4 calcium fluorescence, agonist mode; stronger effect = higher value; B-score at 10 µM; 0.44% of 310,000 active;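 active means calcium response B-score plate-corrected fluorescence ratio at least 3 library SD, with starting fluorescence B-score inside 5 SD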
#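 times = overnight plating, then 30 min 37 °C plus 30 min room-temperature dye loading | assay system = stable human MrgX1 HEK293 cell line | input = fifteen thousand cells per well | signal = kinetic calcium dye fluorescence, Fluo-4 NW | dosing = compound delivered in addition one of three | read-out = B-scored fluorescence response ratio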
# MrgX1 antag = antagonists of human MrgX1 receptor | MRGX1-HEK293 calcium flux, Fluo-4, BAM8-22 antagonism; stronger effect = lower value | B-score at 10 µM | 1.3% of 310,000 active;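 active means calcium-response B-score plate-corrected more than 3 library SD below zero, starting fluorescence within 5 deviations, no agonist response on first addition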;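 further: peak minus trough fluorescence over baseline after final BAM8-22 challenge near maximal dose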
# MrgX1 antag conf = confirmation of human MrgX1 receptor antagonists. shares compounds with MrgX1 antag. MrgX1-HEK293, BAM8-22 calcium flux, Fluo-4; stronger effect = lower value. remaining BAM8-22 calcium response % of control (stronger effect = lower value), % at 10 µM. 19% of 2,300 active;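 active means remaining agonist calcium response no higher than 100% minus 3 SD of agonist-only control wells, with starting fluorescence near control levels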;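 further: agonist BAM8-22 given at a near maximal EC90 to ECmax level; peak minus minimum fluorescence divided by baseline after agonist addition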
# HEK293 Ca flux = counter-screen for MrgX1 antagonists: effect in parental HEK293 cells; shares compounds with MrgX1 antag; Fluo-4 calcium fluorescence, FDSS; fluorescence ratio F(max-min)/F0 at 10 µM; 2% of 4,000 active; AID 624111;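 active means duplicate-averaged calcium fluorescence ratio at least three times the standard deviation of buffer wells, a nonspecific response in parental cells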
# HEK293 Ca counter = MrgX1 allosteric activator counter-screen hit in parental HEK293 cells. fluorescence ratio F(max-min)/F0 at 10 µM. parental HEK293 calcium flux, Fluo-4 fluorescence ratio; stronger effect = higher value. AID 624114. shares compounds with MrgX1 antag. 0.4% of 4,000 active;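 active means calcium fluorescence ratio, averaged over duplicates, at least 3 SD of the buffer-well ratio, meaning a nonspecific response in receptor-free cells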;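 further: untransfected parental HEK293 lacking MrgX1 used as counterscreen for MrgX1 allosteric activators; fluorescence change taken during the second addition on a kinetic imager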
# HEK293 Ca cntr2 = activity in parental HEK293 cells lacking MrgX1 receptor | Fluo-4 calcium fluorescence (FDSS); stronger effect = higher value | fluorescence ratio F(max-min)/F0 at 10 µM | 8.7% of 4,000 active | shares compounds with MrgX1 antag | AID 624115;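 active means calcium fluorescence ratio at least three times the spread of buffer wells, meaning a non-specific response in parental cells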
# A number is an active result; n = inactive; x = no result given. Only some compounds are listed: those with a hit (about 4.7% of all), similar ones and a draw of the others.
SMILES,MrgX1 PAM,RGS4 inh,RGS4 pot,Cl transport mod,MrgX1 agonist,MrgX1 antag,MrgX1 antag conf,HEK293 Ca flux,HEK293 Ca counter,HEK293 Ca cntr2
CC(=O)Nc1ccc(NC(=O)Nc2ccc3c(c2)N(C)C(=O)CS3)cc1,n,n,n,n,n,n,x,x,x,x
c1ccc(CSc2nnc(Cc3ccccn3)o2)cc1,n,n,n,x,n,-7.8,n,n,n,n
CC(C)(C)CC(=O)Nc1cc2c3c(c1)CCC(=O)N3CCC2,n,n,n,x,n,-4.9,n,n,n,n
COc1cc(S(=O)(=O)N2CCN(c3ccccn3)CC2)ccc1Br,n,n,n,x,n,n,x,x,x,x
O=C(Nc1ccc(Cl)cc1)N(Cc1cccnc1)Cc1ccco1,n,n,n,n,n,-5.69,n,n,n,n
Cc1ccc(NC(=S)Nc2ccc(F)cc2)c(C)c1,n,n,n,n,n,n,x,x,x,x
O=c1nc2n(c3c1oc1ccccc13)Cc1ccccc1-2,x,n,n,n,x,x,x,x,x,x
CN(C)c1ccc(/C=C(\NC(=O)c2ccccc2)C(=O)NCc2ccncc2)cc1,n,n,n,x,n,n,x,x,x,x
Cc1cccc(C)c1NC(=O)NC1CC2CCC(C1)N2Cc1cccs1 (centres undefined),n,n,n,x,n,-7.51,n,n,n,n
Cc1ccc(CNc2oc(-c3cccs3)nc2C#N)cc1,n,n,n,x,n,-5.4,n,n,n,n
C=C1c2ccccc2NC(=O)N1c1ccc(C)cc1,n,n,n,x,n,-8.7,n,n,n,n
CC(C)CN(C(=O)c1ccco1)C1CCS(=O)(=O)C1 (centres undefined),n,n,n,x,n,-4.9,n,n,n,n
Cc1ccc(S(=O)(=O)Nc2cc3c(C(=O)Nc4ccccc4)c(C)oc3c3ccccc23)cc1,n,n,n,n,n,n,x,x,x,x
Cc1ccccc1N1CCN(C2CCCN(C(=O)CCC3(C)CC3)C2)CC1 (centres undefined),n,n,n,x,n,n,x,x,x,x
Cc1ccc(NC(=O)CNC(=O)c2ccco2)nc1,n,n,n,x,n,n,x,x,x,x
CCN(C(=O)COc1ncnc2ccc(Br)cc12)C1CCS(=O)(=O)C1 (centres undefined),n,n,n,n,n,-5.7,n,n,n,n
COc1ccccc1NC(=O)c1nn(C)cc1Br,n,x,x,n,n,-7.6,n,n,n,n
CC(SC1=NCCN1S(C)(=O)=O)c1ccccc1 (centres undefined),n,n,n,x,n,n,x,x,x,x
C=C1CCC2[C@](C)(CO)[C@H](O)CC[C@@]2(C)[C@@H]1C/C=C1\C(=O)OC[C@H]1O (some centres undefined),n,n,n,x,n,n,x,x,x,x
COc1ccc(-c2c(C)oc3c(CN4CCCCC4C)c(O)ccc3c2=O)cc1 (centres undefined),n,n,n,x,n,n,x,x,x,x
CCOc1cc(CNc2nn[nH]n2)ccc1OCC(=O)NC(C)(C)C,n,n,n,n,n,n,x,x,x,x
CCOC(=O)CSc1n[nH]c(-c2cccnc2)n1,n,n,n,n,n,-6.96,n,n,n,n
CCC(=O)Nc1ccc(NC(=S)Nc2ccccc2)cc1,n,n,n,n,n,-4.8,n,n,n,n
Cn1c(SCc2ccc(C#N)cc2)nnc1-c1cccc(Cl)c1,n,n,n,n,n,-4.7,n,n,n,n
CC1=C(C(=O)Nc2ccccn2)C(c2cn(C)nc2C)C2=C(CCCC2=O)N1 (centres undefined),n,n,n,n,n,-4.94,n,n,n,n
CC(=O)c1cccc(NC(=O)CN(C)S(=O)(=O)c2ccc3c(c2)CC(C)N3C(C)=O)c1 (centres undefined),n,n,n,x,n,n,x,x,x,x
O=C(c1ccc(CNS(=O)(=O)c2ccc(Br)cc2)cc1)N1CCCCCC1,n,n,n,x,n,n,x,x,x,x
Cc1ccc(-c2cc(C(=O)NC3=NCCS3)c3ccccc3n2)cc1C,n,n,n,n,n,-4.92,n,n,n,n
COc1ccc(CCNC(=O)COc2ccc3c(C)cc(=O)oc3c2)cc1OC,n,n,n,x,n,n,x,x,x,x
CCCCn1c(C(C)NC(=O)CC)nc2ccccc21 (centres undefined),n,n,n,n,n,n,x,x,x,x

# Screening data from PubChem.
